Measurements from ChEMBL document CHEMBL1146776, “Identification and optimization of novel partial agonists of neuromedin B receptor using parallel synthesis” (Bioorg Med Chem Lett, 2004).

The compounds below were run against T1, Neuromedin-B receptor (Homo sapiens, UniProt P28336) (assay: Affinity of [125I][D-Tyr0]-NMB to human Neuromedin B receptor expressed in HEK293 cells). Conditions: not given.
Type: cell-based
Outline: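 Whole-cell competition binding on HEK293 cells stably transfected with hNMBR, 1 · 10⁶ cells per well in DMEM. Incubation 1 h at room temperature with 150 pM ¹²⁵I-[D-Tyr0]NMB (2200 Ci/mmol). Bound and free ligand separated by filtration; bound counts read by scintillation counting.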

T1 sequence (P28336 whole entry): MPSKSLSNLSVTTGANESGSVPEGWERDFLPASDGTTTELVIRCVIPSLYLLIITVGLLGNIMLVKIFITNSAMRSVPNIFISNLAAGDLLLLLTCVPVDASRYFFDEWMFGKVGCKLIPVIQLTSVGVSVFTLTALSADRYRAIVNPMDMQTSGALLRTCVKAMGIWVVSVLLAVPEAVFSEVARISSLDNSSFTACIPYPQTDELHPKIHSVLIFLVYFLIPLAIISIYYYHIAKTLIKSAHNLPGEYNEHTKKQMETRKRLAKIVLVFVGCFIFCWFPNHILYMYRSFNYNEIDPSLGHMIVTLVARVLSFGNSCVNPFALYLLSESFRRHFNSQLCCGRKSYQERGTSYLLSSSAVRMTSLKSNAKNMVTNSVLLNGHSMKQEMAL

IC50 | Structure (SMILES)
3040 nM | O=C(Nc1ccc(OC(F)(F)F)cc1)NC1(C(=O)NCC2(c3ccccn3)CCCCC2)CCc2[nH]c3ccccc3c2C1 (stereo not given)
29 nM | COc1cccc2[nH]c3c(c12)CC(NC(=O)Nc1c(C(C)C)cccc1C(C)C)(C(=O)NCC1(c2ccccn2)CCCCC1)CC3 (single isomer, unassigned; (+))
3920 nM | O=C(NC1CCCCC1)NC1(C(=O)NCC2(c3ccccn3)CCCCC2)CCc2[nH]c3ccccc3c2C1 (stereo not given)
1890 nM | CC(C)c1cccc(C(C)C)c1NC(=O)NC1(C(=O)NCC2(c3ccccn3)CCCCC2)CCc2[nH]c3cccc(OC(F)(F)F)c3c2C1 (stereo not given)
660 nM | Cc1cccc2[nH]c3c(c12)CC(NC(=O)Nc1c(C(C)C)cccc1C(C)C)(C(=O)NCC1(c2ccccn2)CCCCC1)CC3 (stereo not given)
> 10000 nM | CC(C)c1cccc(C(C)C)c1NC(=O)NC1(C(=O)NCC2(c3ccccn3)CCCCC2)CCc2[nH]c3cccc(C(=O)O)c3c2C1 (stereo not given)
3660 nM | CC(C)c1cccc(C(C)C)c1NC(=O)NC1(C(=O)NCC2(c3ccccn3)CCCCC2)CCc2[nH]c3cccc(C(F)(F)F)c3c2C1 (stereo not given)
320 nM | CC(C)c1cccc(C(C)C)c1NC(=O)NC1(C(=O)NCC2(c3ccccn3)CCCCC2)CCc2[nH]c3ccccc3c2C1 (stereo not given)
8720 nM | COc1ccccc1NC(=O)NC1(C(=O)NCC2(c3ccccn3)CCCCC2)CCc2[nH]c3ccccc3c2C1 (stereo not given)
700 nM | Cc1ccc2[nH]c3c(c2c1)C(C)C(NC(=O)Nc1c(C(C)C)cccc1C(C)C)(C(=O)NCC1(c2ccccn2)CCCCC1)CC3 (stereo in doubt; 22)
1110 nM | O=C(Nc1ccc(C(F)(F)F)cc1)NC1(C(=O)NCC2(c3ccccn3)CCCCC2)CCc2[nH]c3ccccc3c2C1 (stereo not given)
> 10000 nM | CCNC(=O)NC1(C(=O)NCC2(c3ccccn3)CCCCC2)CCc2[nH]c3ccccc3c2C1 (stereo not given)
1850 nM | CCOC(=O)c1cc(NC(=O)NC2(C(=O)NCC3(c4ccccn4)CCCCC3)CCc3[nH]c4ccccc4c3C2)cc(C(=O)OCC)c1 (stereo not given)
1010 nM | CC(C)c1cccc(C(C)C)c1NC(=O)NC1(C(=O)NCC2(c3ccccn3)CCCCC2)CCc2[nH]c3cc(F)ccc3c2C1F (stereo not given)
4150 nM | CC(C)c1cccc(C(C)C)c1NC(=O)NC1(C(=O)NCC(C)(C)c2ccccn2)CCc2[nH]c3ccccc3c2C1 (stereo not given)
3350 nM | CC(C)c1cccc(C(C)C)c1NC(=O)NC1(C(=O)NCC2(c3ccccn3)CC2)CCc2[nH]c3ccccc3c2C1 (stereo not given)
10000 nM | CC(C)(CNC(=O)C1(NC(=O)Nc2ccc([N+](=O)[O-])cc2)CCc2[nH]c3ccccc3c2C1)c1ccccn1 (stereo not given)
350 nM | CC(C)c1cccc(C(C)C)c1NC(=O)N[C@@](C)(Cc1c[nH]c2ccccc12)C(=O)NCC1(c2ccccn2)CCCCC1
> 10000 nM | CC(C)c1cccc(C(C)C)c1NC(=O)NC1(C(=O)NCC2(c3ccccn3)CCCCC2)CCc2[nH]c3cccc([N+](=O)[O-])c3c2C1 (stereo not given)
800 nM | O=C(Nc1ccc([N+](=O)[O-])cc1)NC1(C(=O)NCC2(c3ccccn3)CCCCC2)CCc2[nH]c3ccccc3c2C1 (stereo not given)
> 10000 nM | NC(=O)NC1(C(=O)NCC2(c3ccccn3)CCCCC2)CCc2[nH]c3ccccc3c2C1 (stereo not given)
> 10000 nM | O=C(Nc1ccc([N+](=O)[O-])cc1)NC1(C(=O)NCCc2ccccn2)CCc2[nH]c3ccccc3c2C1 (stereo not given)
2140 nM | CC(C)c1cccc(C(C)C)c1NC(=O)NC1(C(=O)NCC2(c3ccccn3)CCCCC2)CCc2[nH]c3cc(Br)ccc3c2C1 (stereo not given)
> 10000 nM | CC(C)c1cccc(C(C)C)c1NC(=O)NC1(C(=O)NCC2(c3ccc(Cl)cc3)CC2)CCc2[nH]c3ccccc3c2C1 (stereo not given)
> 10000 nM | O=C(Nc1ccc([N+](=O)[O-])cc1)NC1(C(=O)NCC2(c3ccccn3)CCS(=O)(=O)CC2)CCc2[nH]c3ccccc3c2C1 (stereo not given)
2270 nM | CC(=O)c1cccc(NC(=O)NC2(C(=O)NCC3(c4ccccn4)CCCCC3)CCc3[nH]c4ccccc4c3C2)c1 (stereo not given)
250 nM | COc1cccc2[nH]c3c(c12)CC(NC(=O)Nc1c(C(C)C)cccc1C(C)C)(C(=O)NCC1(c2ccccn2)CCCCC1)CC3 (stereo in doubt; 20)
790 nM | Cc1ccc2[nH]c3c(c2c1)C(C)C(NC(=O)Nc1c(C(C)C)cccc1C(C)C)(C(=O)NCC1(c2ccccn2)CCCCC1)CC3 (stereo in doubt; 23)
5490 nM | Cc1cccc(C)c1NC(=O)NC1(C(=O)NCC2(c3ccccn3)CCCCC2)CCc2[nH]c3ccccc3c2C1 (stereo not given)
620 nM | Cc1cc([N+](=O)[O-])ccc1NC(=O)NC1(C(=O)NCC2(c3ccccn3)CCCCC2)CCc2[nH]c3ccccc3c2C1 (stereo not given)

These compounds were tested on HeLa (assay: Cytotoxicity towards HeLa cells was determined). Conditions: Homo sapiens.
Type: functional, cell-based

Structure (SMILES) | IC50
COc1cccc2[nH]c3c(c12)CC(NC(=O)Nc1c(C(C)C)cccc1C(C)C)(C(=O)NCC1(c2ccccn2)CCCCC1)CC3 (single isomer, unassigned; (+)) | > 50 µM

Each compound was assayed against T1, Neuromedin-B receptor (assay: Agonistic activity was determined against human Neuromedin B receptor transfected in HEK293 cells as accumulation levels of inositol phosphate). Conditions: not given.
Type: functional, cell-based
Outline: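 hNMBR-transfected HEK293 cells (2.5 · 10⁴) labelled overnight at 37 °C in high-glucose DMEM with 25 mM Hepes, 10% dialyzed FBS and myo-[³H]inositol. Compounds added in inositol-free DMEM with 0.3% BSA and 10 mM LiCl, 60 min, 37 °C. Lysis in 20 mM formic acid, 2 h, 4 °C. Inositol phosphates captured on SPA beads and counted next day.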

EC50 | Structure (SMILES)
17.7 nM | COc1cccc2[nH]c3c(c12)CC(NC(=O)Nc1c(C(C)C)cccc1C(C)C)(C(=O)NCC1(c2ccccn2)CCCCC1)CC3 (single isomer, unassigned; (+))
603 nM | CC(C)c1cccc(C(C)C)c1NC(=O)NC1(C(=O)NCC2(c3ccccn3)CCCCC2)CCc2[nH]c3ccccc3c2C1 (stereo not given)
1970 nM | COc1cccc2[nH]c3c(c12)CC(NC(=O)Nc1c(C(C)C)cccc1C(C)C)(C(=O)NCC1(c2ccccn2)CCCCC1)CC3 (single isomer, unassigned; (-))
132 nM | COc1cccc2[nH]c3c(c12)CC(NC(=O)Nc1c(C(C)C)cccc1C(C)C)(C(=O)NCC1(c2ccccn2)CCCCC1)CC3 (stereo in doubt; 20)
